What was measured:
UO-31 = test: Antiproliferative activity against human UO-31 cells assessed as cell growth inhibition at 10 uM incubated for 48 hrs by sulforhodamine B assay relative to control; type: functional
Method in brief: (§1)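 NCI-60 single-dose screen at 10^-5 M. Cells grown in RPMI 1640 with 5% FBS and 2 mM L-glutamine, plated at 5,000–40,000 cells/well, and preincubated 24 h. Drug (DMSO stock) added and incubated 48 h at 37 °C, 5% CO2. Adherent cells fixed with cold TCA, stained with 0.4% SRB in 1% acetic acid, dye solubilized in 10 mM trizma base, A515 read. Percent growth taken against time-zero and untreated control.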

NCI-H522 = test: Antiproliferative activity against human NCI-H522 cells assessed as cell growth inhibition at 10 uM incubated for 48 hrs by sulforhodamine B assay relative to control; type: functional; method in brief: as §1
Malme-3M = test: Antiproliferative activity against human Malme-3M cells assessed as cell growth inhibition at 10 uM incubated for 48 hrs by sulforhodamine B assay relative to control; type: functional; method in brief: as §1
LOX IMVI = test: Antiproliferative activity against human LOX IMVI cells assessed as cell growth inhibition at 10 uM incubated for 48 hrs by sulforhodamine B assay relative to control; type: functional; method in brief: as §1
ACHN = test: Antiproliferative activity against human ACHN cells assessed as cell growth inhibition at 10 uM incubated for 48 hrs by sulforhodamine B assay relative to control; type: functional
Method in brief: (§2)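 Single-dose NCI-60 prescreen at 10^-5 M. Cells in RPMI 1640 with 5% FBS and 2 mM L-glutamine, seeded 5,000–40,000 cells/well with 24 h preincubation, then drug exposure for 48 h at 37 °C under 5% CO2. Growth read by SRB staining of TCA-fixed cells at 515 nm against time-zero and untreated controls. Negative growth values denote cell kill.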

T47D = test: Antiproliferative activity against human T47D cells assessed as cell growth inhibition at 10 uM incubated for 48 hrs by sulforhodamine B assay relative to control; type: functional; method in brief: as §1
SK-MEL-5 = test: Antiproliferative activity against human SK-MEL-5 cells assessed as cell growth inhibition at 10 uM incubated for 48 hrs by sulforhodamine B assay relative to control; type: functional; method in brief: as §1
CCRF-CEM = test: Antiproliferative activity against human CCRF-CEM cells assessed as cell growth inhibition at 10 uM incubated for 48 hrs by sulforhodamine B assay relative to control; type: functional; method in brief: as §2
HT-29 = test: Antiproliferative activity against human HT-29 cells assessed as cell growth inhibition at 10 uM incubated for 48 hrs by sulforhodamine B assay relative to control; type: functional; method in brief: as §1
[1] = n-Octanol/phosphate buffer partition coefficient, logP of the compound at pH 7.4 incubated for 85 mins by shake-flask method; type: physicochemical
Method in brief: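 Octanol–water partition by shake-flask: n-octanol with 0.15 M phosphate buffer pH 7.4 at 10:1 volumes. Buffer-phase absorbance read before mixing, then shaken 50 min and centrifuged at 2500 rpm for 35 min. Buffer absorbance read again; P = (Ai−Af)/Af × Vw/Vo.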

HCT-15 = test: Antiproliferative activity against human HCT-15 cells assessed as cell growth inhibition at 10 uM incubated for 48 hrs by sulforhodamine B assay relative to control; type: functional
Method in brief: (§3)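 NCI-60 one-dose prescreen at 10^-5 M. Cells grown in RPMI 1640 with 5% FBS and 2 mM glutamine, preincubated 24 h, then exposed 48 h at 37 °C. Adherent lines TCA-fixed, SRB-stained, A515 read. Growth percent relative to time-zero and control; negative values mean cell kill.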

BT-549 = test: Antiproliferative activity against human BT-549 cells assessed as cell growth inhibition at 10 uM incubated for 48 hrs by sulforhodamine B assay relative to control; type: functional; method in brief: as §2
SNB-19 = test: Antiproliferative activity against human SNB-19 cells assessed as cell growth inhibition at 10 uM incubated for 48 hrs by sulforhodamine B assay relative to control; type: functional; method in brief: as §1
KM12 = test: Antiproliferative activity against human KM12 cells assessed as cell growth inhibition at 10 uM incubated for 48 hrs by sulforhodamine B assay relative to control; type: functional; method in brief: as §1
MOLT-4 = test: Antiproliferative activity against human MOLT-4 cells assessed as cell growth inhibition at 10 uM incubated for 48 hrs by sulforhodamine B assay relative to control; type: functional; method in brief: as §1
U-251 = test: Antiproliferative activity against human U-251 cells assessed as cell growth inhibition at 10 uM incubated for 48 hrs by sulforhodamine B assay relative to control; type: functional; method in brief: as §1
NCI-H23 = test: Antiproliferative activity against human NCI-H23 cells assessed as cell growth inhibition at 10 uM incubated for 48 hrs by sulforhodamine B assay relative to control; type: functional; method in brief: as §1
M14 = test: Antiproliferative activity against human M14 cells assessed as cell growth inhibition at 10 uM incubated for 48 hrs by sulforhodamine B assay relative to control; type: functional; method in brief: as §1
MDA-MB-435 = test: Antiproliferative activity against human MDA-MB-435 cells assessed as cell growth inhibition at 10 uM incubated for 48 hrs by sulforhodamine B assay relative to control; type: functional; method in brief: as §1
HOP-92 = test: Antiproliferative activity against human HOP-92 cells assessed as cell growth inhibition at 10 uM incubated for 48 hrs by sulforhodamine B assay relative to control; type: functional; method in brief: as §3
OVCAR-8 = test: Antiproliferative activity against human OVCAR-8 cells assessed as cell growth inhibition at 10 uM incubated for 48 hrs by sulforhodamine B assay relative to control; type: functional; method in brief: as §1
MCF7 = test: Antiproliferative activity against human MCF7 cells assessed as cell growth inhibition at 10 uM incubated for 48 hrs by sulforhodamine B assay relative to control; type: functional; method in brief: as §1
SN12C = test: Antiproliferative activity against human SN12C cells assessed as cell growth inhibition at 10 uM incubated for 48 hrs by sulforhodamine B assay relative to control; type: functional; method in brief: as §1
Hs-578T = test: Antiproliferative activity against human Hs-578T cells assessed as cell growth inhibition at 10 uM incubated for 48 hrs by sulforhodamine B assay relative to control; type: functional; method in brief: as §1
K562 = test: Antiproliferative activity against human K562 cells assessed as cell growth inhibition at 10 uM incubated for 48 hrs by sulforhodamine B assay relative to control; type: functional; method in brief: as §1
SF-539 = test: Antiproliferative activity against human SF-539 cells assessed as cell growth inhibition at 10 uM incubated for 48 hrs by sulforhodamine B assay relative to control; type: functional; method in brief: as §1
HCT-116 = test: Antiproliferative activity against human HCT-116 cells assessed as cell growth inhibition at 10 uM incubated for 48 hrs by sulforhodamine B assay relative to control; type: functional; method in brief: as §3
SF-268 = test: Antiproliferative activity against human SF-268 cells assessed as cell growth inhibition at 10 uM incubated for 48 hrs by sulforhodamine B assay relative to control; type: functional; method in brief: as §1
RPMI-8226 = test: Antiproliferative activity against human RPMI-8226 cells assessed as cell growth inhibition at 10 uM incubated for 48 hrs by sulforhodamine B assay relative to control; type: functional; method in brief: as §1
HOP-62 = test: Antiproliferative activity against human HOP-62 cells assessed as cell growth inhibition at 10 uM incubated for 48 hrs by sulforhodamine B assay relative to control; type: functional; method in brief: as §3
IGROV-1 = test: Antiproliferative activity against human IGROV-1 cells assessed as cell growth inhibition at 10 uM incubated for 48 hrs by sulforhodamine B assay relative to control; type: functional; method in brief: as §1
UACC-62 = test: Antiproliferative activity against human UACC-62 cells assessed as cell growth inhibition at 10 uM incubated for 48 hrs by sulforhodamine B assay relative to control; type: functional; method in brief: as §1
NCI-H460 = test: Antiproliferative activity against human NCI-H460 cells assessed as cell growth inhibition at 10 uM incubated for 48 hrs by sulforhodamine B assay relative to control; type: functional; method in brief: as §1
SK-MEL-2 = test: Antiproliferative activity against human SK-MEL-2 cells assessed as cell growth inhibition at 10 uM incubated for 48 hrs by sulforhodamine B assay relative to control; type: functional; method in brief: as §1
MDA-MB-468 = test: Antiproliferative activity against human MDA-MB-468 cells assessed as cell growth inhibition at 10 uM incubated for 48 hrs by sulforhodamine B assay relative to control; type: functional; method in brief: as §1
MDA-MB-231 = test: Antiproliferative activity against human MDA-MB-231 cells assessed as cell growth inhibition at 10 uM incubated for 48 hrs by sulforhodamine B assay relative to control; type: functional; method in brief: as §1
NCI/ADR-RES = test: Antiproliferative activity against human NCI/ADR-RES cells assessed as cell growth inhibition at 10 uM incubated for 48 hrs by sulforhodamine B assay relative to control; type: functional; method in brief: as §1
NCI-H322M = test: Antiproliferative activity against human NCI-H322M cells assessed as cell growth inhibition at 10 uM incubated for 48 hrs by sulforhodamine B assay relative to control; type: functional; method in brief: as §1
PC-3 = test: Antiproliferative activity against human PC-3 cells assessed as cell growth inhibition at 10 uM incubated for 48 hrs by sulforhodamine B assay relative to control; type: functional; method in brief: as §1
HL-60 = test: Antiproliferative activity against human HL-60 cells assessed as cell growth inhibition at 10 uM incubated for 48 hrs by sulforhodamine B assay relative to control; type: functional; method in brief: as §3
SR = test: Antiproliferative activity against human SR cells assessed as cell growth inhibition at 10 uM incubated for 48 hrs by sulforhodamine B assay relative to control; type: functional; method in brief: as §1

Structure (SMILES): CC(=O)c1ccc(-c2cn3ccnc3c(-c3ccc4ncn(C5CCCCC5)c4c3)n2)cc1
- inhibition at 10 µM (UO-31): 23.1%
- inhibition at 10 µM (NCI-H522): 10.4%
- inhibition at 10 µM (Malme-3M): 3.01%
- inhibition at 10 µM (LOX IMVI): 14.5%
- inhibition at 10 µM (ACHN): 4.32%
- inhibition at 10 µM (T47D): 54.4%
- inhibition at 10 µM (SK-MEL-5): 24.8%
- inhibition at 10 µM (CCRF-CEM): 1.1%
- inhibition at 10 µM (HT-29): 9.2%
- logD at 1.417 h [1]: 2.06
- inhibition at 10 µM (HCT-15): 18.8%
- inhibition at 10 µM (BT-549): 4.68%
- inhibition at 10 µM (SNB-19): 3.96%
- inhibition at 10 µM (KM12): 11.7%
- inhibition at 10 µM (MOLT-4): 14.3%
- inhibition at 10 µM (U-251): 3.02%
- inhibition at 10 µM (NCI-H23): 8.6%
- inhibition at 10 µM (M14): 3.43%
- inhibition at 10 µM (MDA-MB-435): 6%
- inhibition at 10 µM (HOP-92): 25%
- inhibition at 10 µM (OVCAR-8): 6.38%
- inhibition at 10 µM (MCF7): 12%
- inhibition at 10 µM (SN12C): 6.33%
- inhibition at 10 µM (Hs-578T): 6.34%
- inhibition at 10 µM (K562): 9.6%
- inhibition at 10 µM (SF-539): 2.82%
- inhibition at 10 µM (HCT-116): 15.8%
- inhibition at 10 µM (SF-268): 5.01%
- inhibition at 10 µM (RPMI-8226): 20.8%
- inhibition at 10 µM (HOP-62): 7.41%
- inhibition at 10 µM (IGROV-1): 19.1%
- inhibition at 10 µM (UACC-62): 18.5%
- inhibition at 10 µM (NCI-H460): 7.12%
- inhibition at 10 µM (SK-MEL-2): 0.58%
- inhibition at 10 µM (MDA-MB-468): 0.73%
- inhibition at 10 µM (MDA-MB-231): 7.65%
- inhibition at 10 µM (NCI/ADR-RES): 4.17%
- inhibition at 10 µM (NCI-H322M): 1.19%
- inhibition at 10 µM (PC-3): 17.9%
- inhibition at 10 µM (HL-60): 2.65%
- inhibition at 10 µM (SR): 23.6%
